Active and inactive are the calls of the source.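 Rule for the calls: active = compounds whose fitted curve reaches a 35% growth drop at up to twice the top tested dose; inconclusive = flat curve with a 30 to 70% growth drop, or poor fit; inactive = opposite effect, flat curve, or crossing beyond the limit.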
System: P. aeruginosa PAK mexAB-oprM, EDDHA, OD600 growth, 28 h
Assay: efflux-deficient P. aeruginosa PAK growth delay, dose response, whole organism, PAK mexAB-OprM mutant, OD600, EDDHA, dry powder, set 3 (AID 624072)
Conditions: not given
Procedure, shortened: (§1)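 Test system: Pseudomonas aeruginosa PAK efflux pump deletion mutant ΔmexAB-oprM; incubation: 28 h at 30 °C; buffer or medium: iron-limited succinate M9 medium, pH 7.0, with 2 µM EDDHA chelator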

Row | SMILES | AC35 [µM]
1 | COCCC(C#N)c1ccc(F)cc1 (stereo not given) | 98.3
2 | N#CC(c1ccc(Cl)cc1)c1cccc(C(F)(F)F)n1 (stereo not given) | 3.92
3 | N#CC(c1ccc(Cl)cc1)c1cccc(Cl)n1 (stereo not given) | 5.35
4 | N#CC(c1ccc(F)cc1)c1cccc(C(F)(F)F)n1 (stereo not given) | 3
5 | CCCCC(c1ccc(Cl)cc1)c1nn[nH]n1 (stereo not given) | 97.2
6 | N#CC(c1ccc(Cl)cc1)c1ncccc1Cl (stereo not given) | 6.94
7 | N#CC(c1cccc(Cl)n1)c1ccc(Cl)cc1F (stereo not given) | 6.02
8 | N#CC(c1ccc(Cl)cc1)c1ccc(Cl)cn1 (stereo not given) | 9.77
9 | N#CC(c1cccc(C(F)(F)F)n1)c1ccc(Cl)cc1F (stereo not given) | 4.24

System: not listed separately
Assay: as above
Conditions: P. aeruginosa PAK mexAB-oprM, EDDHA, OD600 growth, 28 h; at 100 µM (top of the series)
Procedure, shortened: as §1

Row | SMILES | activity change, negative = growth inhibition
10 | COCCNC(C#N)c1ccc(Cl)cc1 (stereo not given) | -9.68% (inactive)

From PubChem BioAssay AID624072 (Broad Institute, 2012)
